Test results from ChEMBL document CHEMBL2040752, “Synthesis and effects of some novel tetrahydronaphthalene derivatives on proliferation and nitric oxide production in lipopolysaccharide activated Raw 264.7 macrophages” (Eur J Med Chem, 2011).
Activity calls are given as the source filed them. The calls are words filed in the database; no cut-off is given here.

Columns and labels:
RAW264.7 [1] = assay: Inhibition of nitrite level in LPS-induced mouse RAW264.7 cells at 5 uM by Griess assay relative to LPS treated control; type: functional
Outline: (§1)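 RAW 264.7 cells (4 ×10⁴ per well) pre-incubated with compound for 1 h, then stimulated with LPS ([…]) for 20 h. Supernatant mixed 1:1 with Griess reagent (1% sulfanilamide, 0.1% naphthylethylenediamine dihydrochloride, 2% phosphoric acid) for 10 min at room temperature, read at 550 nm against a NaNO₂ standard curve. Nitrite in the LPS-only group is set as 100%; % inhibition given as mean ± value.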

RAW264.7 [2] = assay: Inhibition of nitrite level in LPS-induced mouse RAW264.7 cells at 50 uM by Griess assay relative to LPS treated control; type: functional; outline: as §1
RAW264.7 [3] = assay: Cytotoxicity against mouse RAW264.7 cells at 50 uM by MTT assay; type: cell-based; settings: raw264.7, 50 µM
Outline: (§2)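 RAW 264.7 macrophages (4 ×10⁴ per well) pretreated with compound for 1 h, then held with or without LPS ([…]) for 20 h. After the supernatant was removed for nitrite assay, cells got 0.5 mg/mL MTT for 1 h at 37 °C. Formazan was dissolved in DMSO for at least 2 h in the dark and read at 550 nm; data are absorbance, mean ± S.D.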

RAW264.7 [4] = assay: Cytotoxicity against mouse RAW264.7 cells at 5 uM by MTT assay; type: cell-based; settings: raw264.7, 5 µM; outline: as §2

SMILES	inhibition (RAW264.7 [1])	inhibition at 50 µM (RAW264.7 [2]) [%]	Activity (RAW264.7 [3])	inhibition at 5 µM (RAW264.7 [1]) [%]	Activity (RAW264.7 [4])	inhibition (RAW264.7 [2])
CC1(C)CCC(C)(C)c2cc(C(=O)NN3CCCCC3)ccc21	inactive	10.5	Toxic			
CC1(C)CC(N)CC(C)(C)N1[O] [TEMPAMINE]		45.6	Non-toxic	26.9	Non-toxic	
Cc1cc2c(cc1NC(=O)C1(C)CCc3c(C)c(O)c(C)c(C)c3O1)C(C)(C)CCC2(C)C (stereo not drawn)	inactive	10.5	Toxic			
Cc1cc2c(cc1NC(=O)c1ccc3c(c1)C(C)(C)CCC3(C)C)C(C)(C)CCC2(C)C	inactive		Toxic		Toxic	inactive
CC1(C)CCC(C)(C)c2cc(C(=O)NC3CC(C)(C)N([O])C(C)(C)C3)ccc21		59.2	Toxic	18.2		
CC1(C)CCC(C)(C)c2cc(C(=O)NC3CCN(Cc4ccccc4)CC3)ccc21		22.5	Non-toxic	21	Non-toxic	
CC1=C(/C=C/C(C)=C/C=C/C(C)=C/C(=O)O)C(C)(C)CCC1 [TRETINOIN]		66	Non-toxic	57.2	Non-toxic	
COc1cc(/C=C/C(=O)Nc2cc3c(cc2C)C(C)(C)CCC3(C)C)ccc1O		48	Toxic	17.8		
CC1(C)CCC(C)(C)c2cc(C(=O)NCc3ccccc3)ccc21	inactive	15.9				
CC1(C)CCC(C)(C)c2cc(C(=O)Nc3nc4ccccc4[nH]3)ccc21		45.7	Non-toxic	15.6	Non-toxic	
Cc1cc2c(cc1NC(=O)/C=C/c1ccccc1)C(C)(C)CCC2(C)C	inactive		Toxic			inactive
O=C(O)/C=C/c1ccc(O)c(O)c1 [CAFFEIC ACID]		44.2	Non-toxic	23.2	Non-toxic	
CC(=O)Oc1c(C)c(C)c2c(c1C)CCC(C)(C(=O)Nc1cc3c(cc1C)C(C)(C)CCC3(C)C)O2 (stereo not drawn)		4.4		15.8		
CC1(C)CCC(C)(C)c2cc(C(=O)Nc3cc[nH]c(=O)n3)ccc21		21.1	Toxic	11.5		
CC1(C)CCC(C)(C)c2cc(C(=O)NCc3ccc(F)cc3F)ccc21	inactive	7.7	Toxic			
CC1(C)CCC(C)(C)c2cc(C(=O)NN3CCOCC3)ccc21		34.3	Toxic	5.8		
Cc1cc2c(cc1NC(=O)/C=C/c1ccc(O)c(O)c1)C(C)(C)CCC2(C)C		46.2	Toxic	23.3		

SMILES	inhibition (RAW264.7 [1])	inhibition at 50 µM (RAW264.7 [2]) [%]	Activity (RAW264.7 [3])	inhibition at 5 µM (RAW264.7 [1]) [%]	Activity (RAW264.7 [4])	inhibition (RAW264.7 [2])
O=C(O)CCCCC1CCSS1 (stereo not drawn) [LIPOIC ACID, ALPHA]		46	Non-toxic	25.2	Non-toxic	
COc1cc(/C=C/C(=O)O)ccc1O [FERULATE]		39.1	Non-toxic	24.8	Non-toxic	
CC1(C)CCC(C)(C)c2cc(C(=O)Nc3ncccn3)ccc21	inactive	18.6				
Cc1cc2c(cc1NC(=O)CCCC[C@@H]1CCSS1)C(C)(C)CCC2(C)C		22.8		28.5		
COc1ccc(/C=C/C(=O)Nc2cc3c(cc2C)C(C)(C)CCC3(C)C)cc1OC		32.8	Non-toxic	24.1	Non-toxic	
CC1(C)CCC(C)(C)c2cc(C(=O)NN3CCCCCC3)ccc21		43.6	Toxic	25.7		
CC1(C)CCC(C)(C)c2cc(C(=O)NC3CC3)ccc21		38.2	Toxic	20.5		
Cc1c(C)c2c(c(C)c1O)CCC(C)(C(=O)O)O2 (stereo not drawn) [TROLOX]		39.3	Non-toxic	33.4	Non-toxic	
COc1ccc(CCCC(=O)Nc2cc3c(cc2C)C(C)(C)CCC3(C)C)cc1OC	inactive		Toxic			inactive
CC1(C)CC(NC(=O)c2ccc3c(c2)C(C)(C)CCC3(C)C)CC(C)(C)N1		42.9	Non-toxic	19.1	Non-toxic	
CC1(C)CCC(C)(C)c2cc(C(=O)Nc3cccc4ccccc34)ccc21		5.7		10.5		
CC1(C)CCC(C)(C)c2cc(C(=O)Nc3nccs3)ccc21	inactive	33.5	Toxic			
CC1(C)CCC(C)(C)c2cc(C(=O)NCCN3CCOCC3)ccc21		40.1	Toxic	14.3		
CCOC(=O)N1CCC(NC(=O)c2ccc3c(c2)C(C)(C)CCC3(C)C)CC1	inactive	30				
Cc1cc2c(cc1NC(=O)CCCc1ccccc1)C(C)(C)CCC2(C)C	inactive		Toxic			inactive
CC1(C)CCC(C)(C)c2cc(C(=O)NCc3ccc(Cl)cc3Cl)ccc21	inactive	6.6				
